Assay results from ChEMBL document CHEMBL1143811, “Bis-acridines as lead antiparasitic agents: structure-activity analysis of a discrete compound library in vitro” (Antimicrob Agents Chemother, 2007).
Values after ≈ are worked out from the molar mass of the structure shown. Active and inactive are the calls of the source. The calls are words filed in the database; no cut-off is given here.

Legend:
[1] = test system: Entamoeba histolytica; assay: Antimicrobial activity against Entamoeba histolytica HM1 IMSS trophozoites after 48 hrs; type: functional, organism-based; conditions: 60 h, in the assay text read “60 hrs” for “48 hrs”
In short: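 Trophozoites were grown axenically in TYI-S-33 with 10% bovine adult serum and seeded at ~10^4 cells/well. Compound (range up to 10 µM) was added to 48-h log-phase cultures, then incubated 60 h at 37°C under anaerobic conditions. Viability was read by CellTiter-Glo luminescence. EC50 came from quadruplicate wells in two independent experiments.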

[2] = test system: Trichomonas vaginalis; assay: Antimicrobial activity against Trichomonas vaginalis G3 assessed as parasite death at 1 uM after 24 hrs; type: functional
[3] = test system: Plasmodium falciparum; assay: Antimicrobial activity against chloroquine-resistant Plasmodium falciparum W2 after 72 hrs; type: functional, organism-based; conditions: W2, 72 h
[4] = test system: Plasmodium falciparum; assay: Antimicrobial activity against chloroquine-sensitive Plasmodium falciparum 3D7 after 72 hrs; type: functional, organism-based; conditions: 3D7, 72 h
[5] = (§1) Cytotoxicity against human HL60 cells; type: cell-based, HL-60; conditions: human, HL-60 cells; read-out: MIC
In short: (§2)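 Bloodstream-form T. b. brucei in Baltz medium (~10^4/ml) and HL-60 cells in RPMI 1640 (~10^5/ml), both with 16.7% FBS, were exposed 48 h at 37°C in 5% CO2 to compound up to 10 µM in 1% final DMSO. Live cells were hemocytometer-counted, by motility (trypanosomes) or trypan blue exclusion (HL-60). EC50 was taken by regression versus DMSO cultures from three experiments. MIC was the lowest fully lethal concentration, judged microscopically.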

[6] = test system: HL-60; assay: as §1; type: cell-based; conditions: Homo sapiens, HL-60; in short: as §2
[7] = test system: Trichomonas vaginalis; assay: Antimicrobial activity against Trichomonas vaginalis G3 assessed as parasite death at 10 uM after 24 hrs; type: functional
In short: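 G3 strain grown in Diamond's medium at 37°C. Assay culture set up as 0.5 ml dense culture diluted into 5.0 ml complete medium. Compound at a final 10 µM for 24 h at 37°C. Motile cells counted by hemocytometer. Result is percent dead parasites relative to DMSO-treated cultures, from five separate experiments. Controls were untreated, DMSO and metronidazole.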

[8] = Selectivity index, ratio of MIC for HL60 cells to MIC for Trypanosoma brucei brucei clone 427-221a; type: functional, HL-60; in short: as §2
[9] = test system: MRC5; assay: Toxicity against human MRC5 cells at 3.13 uM; type: cell-based; conditions: mrc5, 3.13 µM
[10] = test system: Trypanosoma brucei brucei; assay: Antimicrobial activity against Trypanosoma brucei brucei clone 427-221a at 1.56 uM; type: functional
[11] = Cytotoxicity against BALB/c mouse peritoneal macrophages at 10 uM after 48 hrs hrs; type: cell-based; conditions: macrophage
[12] = Selectivity index, ratio of EC50 for HL60 cells to EC50 for Trypanosoma brucei brucei clone 427-221a; type: functional, HL-60; in short: as §2
[13] = test system: Schistosoma mansoni; assay: Antimicrobial activity against Schistosoma mansoni assessed as worm vitality at 6 uM after 4 hrs; type: functional, organism-based
In short: (§3)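 20-day-old worms were obtained by perfusion of BALB/c mice infected with 200 cercariae. About 20 worms/well were kept in Basch 169 with 10% bovine calf serum, preincubated 24 h at 37°C in 5% CO2, then exposed to 1, 3 or 6 µM. Vitality (feeding, flexing, gut peristalsis; death = nonmotile, shrunken, dark) was scored at 4 and 18 h in two experiments.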

[14] = test system: Schistosoma mansoni; assay: Antimicrobial activity against Schistosoma mansoni assessed as worm vitality at 3 uM after 4 hrs; type: functional, organism-based; in short: as §3
[15] = test system: Leishmania donovani; assay: Antileishmanial activity against Leishmania donovani MHOM/SD/00/1S-2D promastigotes assessed as parasite death at 10 uM after 72 hrs; type: functional
In short: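 Promastigotes seeded at 1.5 x 10^5 cells/ml in medium 199 with 10% heat-inactivated FBS. Compound added at a final 10 µM, in triplicate, in sealed flasks at 27°C for up to 7 days. Aliquots taken daily and viability read by CellTiter-Glo luminescence. Result given as percent reduction in viability relative to DMSO-treated cultures. Controls were K11777 or amphotericin B at 10 µM.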

[16] = test system: Trypanosoma brucei brucei; assay: Antimicrobial activity against Trypanosoma brucei brucei clone 427-221a after 48 hrs; type: functional, organism-based; in short: as §2
[17] = test system: Plasmodium falciparum; assay: Antimalarial activity against chloroquine-resistant Plasmodium falciparum FcB1R after 72 hrs; type: functional, organism-based
[18] = test system: Leishmania major; assay: Antileishmanial activity against Leishmania major MHOM/IL/81/FE/BNI amastigotes after 48 hrs at 1 uM; type: functional, organism-based
In short: (§4)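 Peritoneal macrophages from BALB/c mice (6-8 wk) adhered 2 h at 37°C, infected 24 h with stationary-phase L. major promastigotes at 10:1 parasite:macrophage, washed, then exposed 48 h to compound at 0.0001 to 10 µM. Intracellular amastigotes stained with acridine orange/ethidium bromide and counted by fluorescence microscopy; percent amastigotes cleared versus DMSO-treated cultures; three repeats.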

[19] = Cytotoxicity against BALB/c mouse peritoneal macrophages at 1 uM after 48 hrs hrs; type: cell-based; conditions: macrophage
[20] = test system: J774; assay: Cytotoxicity against mouse J774 cells; type: cell-based
[21] = test system: Leishmania major; assay: Antileishmanial activity against Leishmania major MHOM/IL/81/FE/BNI amastigotes after 48 hrs; type: functional, organism-based; in short: as §4

Cc1ncc([N+](=O)[O-])n1CCO [METRONIDAZOLE]
EC50 [1]: 2000 nM | Activity [2]: 100%

COc1ccc2nc3cc(Cl)ccc3c(NCCCNCCCNc3c4ccc(Cl)cc4nc4ccc(OC)cc34)c2c1
EC50 [3]: 180 nM | EC50 [4]: 127 nM | MCC [5]: 10 µM | EC50 [6]: 244 nM | EC50 [1]: 5000 nM | Activity [7]: 23% | Ratio [8]: 10 | Activity [9]: 100% | Activity [10]: 100% | Activity [11]: Toxic | Ratio EC50 [12]: 214 | Activity [13]: Active | Activity [14]: Active | Activity [15]: 95% | EC50 [16]: 1.1 nM | MIC [16]: 1 µM (≈ 0.615 µg/mL) | EC50 [17]: 55 nM | Activity [18]: inactive | Activity [19]: Toxic

COc1ccc2nc3cc(Cl)ccc3c(NCCCCNCCCNc3c4ccc(Cl)cc4nc4ccc(OC)cc34)c2c1
EC50 [3]: 135 nM | EC50 [4]: 62 nM | MCC [5]: 10 µM | EC50 [6]: 144 nM | EC50 [1]: 5000 nM | Activity [7]: 3% | Ratio [8]: 10 | Activity [9]: 100% | Activity [10]: 100% | Activity [11]: Toxic | Activity [20]: Toxic | EC50 [21]: 800 nM | Ratio EC50 [12]: 209 | Activity [13]: Active | Activity [14]: Active | Activity [15]: 96% | EC50 [16]: 0.7 nM | MIC [16]: 1 µM (≈ 0.629 µg/mL) | EC50 [17]: 61 nM

COc1ccc2nc3cc(Cl)ccc3c(NCCOCCOCCNc3c4ccc(Cl)cc4nc4ccc(OC)cc34)c2c1
EC50 [3]: 74 nM | EC50 [4]: 61 nM | MCC [5]: 10 µM | EC50 [6]: 3040 nM | EC50 [1]: 5000 nM | Activity [7]: 75% | Ratio [8]: 10 | Activity [11]: Toxic | Ratio EC50 [12]: 524 | Activity [15]: 96% | EC50 [16]: 5.8 nM | MIC [16]: 1 µM (≈ 0.632 µg/mL) | Activity [18]: inactive | Activity [19]: Toxic

COc1ccc2nc3cc(Cl)ccc3c(NCCNCCCNCCNc3c4ccc(Cl)cc4nc4ccc(OC)cc34)c2c1
EC50 [3]: 136 nM | EC50 [4]: 105 nM | MCC [5]: 1 µM | EC50 [6]: 120 nM | EC50 [1]: 5000 nM | Activity [7]: 75% | Ratio [8]: 1 | Activity [11]: Toxic | Ratio EC50 [12]: 91 | Activity [13]: Active | Activity [14]: Active | Activity [15]: 99% | EC50 [16]: 1.3 nM | MIC [16]: 1 µM (≈ 0.644 µg/mL) | Activity [18]: inactive | Activity [19]: Toxic

COc1ccc2nc3cc(Cl)ccc3c(NCCCCN(CCCNc3c4ccc(Cl)cc4nc4ccc(OC)cc34)C(=O)[C@H](C)N)c2c1
EC50 [3]: 303 nM | EC50 [4]: 310 nM | MCC [5]: 10 µM | EC50 [6]: 225 nM | EC50 [1]: 5000 nM | Activity [7]: 80% | Ratio [8]: 10 | Activity [11]: Toxic | Ratio EC50 [12]: 242 | Activity [15]: 93% | EC50 [16]: 0.9 nM | MIC [16]: 1 µM (≈ 0.7 µg/mL) | Activity [18]: inactive | Activity [19]: Toxic
